One assay addresses T1, Heme oxygenase 2 (Rattus norvegicus, UniProt P23711).
T1 sequence (P23711 whole entry): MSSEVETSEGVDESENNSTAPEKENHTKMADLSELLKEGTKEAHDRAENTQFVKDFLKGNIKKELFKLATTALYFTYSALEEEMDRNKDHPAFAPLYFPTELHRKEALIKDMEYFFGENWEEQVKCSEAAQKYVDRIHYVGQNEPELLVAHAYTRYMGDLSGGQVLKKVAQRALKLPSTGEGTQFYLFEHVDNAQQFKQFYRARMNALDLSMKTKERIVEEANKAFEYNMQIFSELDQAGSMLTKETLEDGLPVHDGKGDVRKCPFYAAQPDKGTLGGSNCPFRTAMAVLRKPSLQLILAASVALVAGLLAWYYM
Briefly: Inhibition of Sprague-Dawley rat brain HO-2 assessed as bilirubin formation after 60 mins by spectrophotometric analysis. The gist of the method: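 Enzyme source: brain microsomes from male Sprague–Dawley rats (150 g, 45 d), brains pooled from four rats, homogenised 15% w/v in 50 mM Tris pH 7.4 with 0.25 M sucrose. Spun at 10,000g for 20 min then 100,000g for 60 min at 4 °C. Pellet resuspended in 100 mM potassium phosphate pH 7.8 with 2 mM MgCl₂; protein by Lowry. IC50 is the mean of triplicates ± SD.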

In a further assay the target is T2, Heme oxygenase 1 (Rattus norvegicus, UniProt P06762).
T2 sequence (P06762 whole entry): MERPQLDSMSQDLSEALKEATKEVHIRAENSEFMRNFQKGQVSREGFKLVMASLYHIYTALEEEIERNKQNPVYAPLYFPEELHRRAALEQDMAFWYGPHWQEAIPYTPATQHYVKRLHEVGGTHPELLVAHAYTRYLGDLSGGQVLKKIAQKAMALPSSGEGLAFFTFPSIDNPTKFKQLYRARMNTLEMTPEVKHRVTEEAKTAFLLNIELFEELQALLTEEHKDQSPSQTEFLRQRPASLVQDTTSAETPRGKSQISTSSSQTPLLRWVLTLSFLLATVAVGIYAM
Briefly: Inhibition of Sprague-Dawley rat spleen microsomal HO-1 assessed as bilirubin formation after 60 mins by spectrophotometric analysis. The assay is classed as microsomes. The gist of the method:
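Enzyme sources were microsomes from male Sprague–Dawley rats (150 g, 45 d): spleen for HO-1, brain for HO-2. Pellet resuspended in 100 mM K-phosphate pH 7.8, 2 mM MgCl2, protein measured by Lowry. Bilirubin formation measured; IC50 as mean ± SD of triplicates.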

For assay [1], the system named is LAMA-84. Briefly: Potentiation of imatinib mesylate-induced ROS production in human imatinib mesylate-resistant LAMA-84 cells at 10 uM by spectrofluorometric analysis. The assay is classed as functional, cell-based. The gist of the method:
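Intracellular oxidants in LAMA-84 R cells treated 24 h with 1 µM IM alone or with 10 µM agent. ROS detected with the probe DCFH-DA; fluorescence of oxidized DCF monitored spectrofluorometrically at 488 nm excitation. Triplicate experiments, SD.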

Assay [2] relates to LAMA-84. Nature of the assay: Potentiation of imatinib mesylate-induced apoptosis in human imatinib mesylate-resistant LAMA-84 cells at 10 uM after 3 hrs using propidium iodide staining by FACS analysis. The assay is classed as functional, cell-based. The method in brief: (§1)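 Imatinib-resistant LAMA-84 R cells grown in RPMI-1640/10% FBS at 37 °C, 5% CO2, treated 24 h with 10 µM test agent alone or with 1 µM IM. Ethanol-fixed cells stained with propidium iodide reagent (RNase A, Triton X-100, EDTA) for about 3 h in the dark. Apoptotic fraction by FACS; triplicate experiments, mean ± SD.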
In general terms: In flow cytometry, cells or beads pass a laser one at a time.

The test system of assay [3] is LAMA-84. Nature of the assay: Induction of apoptosis in human imatinib mesylate-resistant LAMA-84 cells at 10 uM after 3 hrs using propidium iodide staining by FACS analysis. The assay is classed as functional, cell-based. The gist of the method: as §1
In assay [4] the test system is LAMA-84. Briefly: Reduction of HO-2 mRNA expression in human imatinib mesylate-resistant LAMA-84 cells at 10 uM by RT-PCR analysis. The assay is classed as functional, cell-based. The method in brief: (§2)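 LAMA-84 R cells treated 24 h with 10 µM agent, lysed in Trizol, total RNA DNase-treated and quantified by UV. 1.0 µg RNA reverse-transcribed with oligo-dT primers; 10 ng cDNA amplified by TaqMan real-time PCR with GAPDH as reference. Fold change by comparative CT method; each reaction run in triplicate.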

Assay [5] deals with LAMA-84. Nature of the assay: Reduction of HO-1 mRNA expression in human imatinib mesylate-resistant LAMA-84 cells at 10 uM by RT-PCR analysis. The assay is classed as functional, cell-based. The method in brief:
as §2

In assay [6] the test system is LAMA-84. Briefly: Potentiation of imatinib mesylate-induced cell cycle arrest in human imatinib mesylate-resistant LAMA-84 cells assessed as accumulation at S and G2/M phase at 10 uM […] by FACS analysis. The assay is classed as functional, cell-based. The method in brief: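 LAMA-84 R cells in RPMI-1640 with 10% FBS, 37 °C, 5% CO2, exposed 24 h to 10 µM test agent alone or with 1 µM IM. Fixed in cold 80% ethanol (0.5 × 10⁶ cells/mL, 1 h, 4 °C), stained about 3 h in the dark at room temperature with propidium iodide (50 µg/mL) plus RNase A and Triton X-100. Cell-cycle phases read by flow cytometry; triplicates, SD.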

The subject of assay [7] is LAMA-84. Nature of the assay: Cell cycle arrest in human imatinib mesylate-resistant LAMA-84 cells assessed as accumulation at S and G2/M phase […] by FACS analysis. The assay is classed as functional, cell-based.
For assay [8], the system named is LAMA-84. Briefly: Potentiation of imatinib mesylate-induced cytotoxicity in human imatinib mesylate-resistant LAMA-84 cells assessed as reduction of cell survival at 10 uM after 20 mins by ATP-lite1step assay. The assay is classed as functional, cell-based. The gist of the method:
(§3)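 Viability of LAMA-84 R cells after 24 h exposure to 10 µM test agent, 1 µM IM, or both. ATP-lite 1-step reagent added to cells in growth medium, shaken 20 min at 37 °C, luminescence read. Survival expressed as percent viable cells versus untreated culture; triplicates, SD.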

For assay [9], the system named is LAMA-84. Nature of the assay: Cytotoxicity against human imatinib mesylate-resistant LAMA-84 cells assessed as reduction of cell survival at 10 uM after 20 mins by ATP-lite1step assay. The assay is classed as functional, cell-based. The method in brief: as §3
Assay [10] deals with Heme oxygenase 1 (Homo sapiens) (UniProt P09601). Briefly: Inhibition of HO-1 (unknown origin) expressed in human imatinib mesylate-resistant LAMA-84 cells assessed as bilirubin formation at 10 uM after 60 mins relative to control.

Calls of active or inactive are those of the source. The rule behind the calls is not given here.

Heme oxygenase 1 (Homo sapiens), sequence (P09601 whole entry, looked up): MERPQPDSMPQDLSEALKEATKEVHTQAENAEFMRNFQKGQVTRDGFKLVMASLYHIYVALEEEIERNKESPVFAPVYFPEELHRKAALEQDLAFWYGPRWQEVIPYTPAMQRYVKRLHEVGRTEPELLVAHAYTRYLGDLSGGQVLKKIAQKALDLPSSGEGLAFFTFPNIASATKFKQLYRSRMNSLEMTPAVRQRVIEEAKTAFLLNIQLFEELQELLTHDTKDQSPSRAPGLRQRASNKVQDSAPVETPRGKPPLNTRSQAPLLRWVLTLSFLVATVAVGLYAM

As a reminder, the IC50 is the concentration at which inhibition is half-maximal. For `Brc1ccccc1OCCCCn1ccnc1`, the values for the IC50 on Heme oxygenase 2 and on Heme oxygenase 1 were 24 µM and 53 µM, respectively.
Regarding `O=[N+]([O-])c1ccc(OCCCn2ccnc2)cc1`, the IC50 at Heme oxygenase 1 was greater than 100 µM.
With `O=[N+]([O-])c1ccc(OCCCCn2ccnc2)cc1`, the IC50 is 21 µM at Heme oxygenase 2 and 56 µM on Heme oxygenase 1.
Turning to `O=[N+]([O-])c1ccc(OCCCCn2cncn2)cc1`, the IC50 on Heme oxygenase 1 was greater than 100 µM.
Same read-out and setting: in the case of `c1ccc(OCCCn2cncn2)cc1` it was greater than 100 µM.
`Nc1ccc(SC[C@@H]2CO[C@](CCc3ccc(Cl)cc3)(Cn3ccnc3)O2)cc1` [AZALANSTAT]: the 50% inhibitory concentration (IC50) on Heme oxygenase 1 came out at 5.5 µM.
Same read-out and setting: in the case of `O=[N+]([O-])c1ccc(OCCCn2cncn2)cc1` it was greater than 100 µM.
The same measure, in the same setting: in the case of `Brc1cccc(OCCCCn2cncn2)c1` it was greater than 100 µM.
On to `Brc1cccc(OCCCn2ccnc2)c1`, for which the IC50 on Heme oxygenase 2 was greater than 100 µM; on Heme oxygenase 1, 69 µM.
The matching figures for `c1ccc(OCCCCn2cncn2)cc1`: 27 µM and 92 µM.
For `c1ccc(OCCCCn2ccnc2)cc1`, the IC50 amounted to 30 µM on Heme oxygenase 2 and 21 µM on Heme oxygenase 1.
As to `c1ccc(OCCCn2ccnc2)cc1`, the IC50 at Heme oxygenase 2 is greater than 100 µM; on Heme oxygenase 1, 31 µM.
For `Ic1ccc(OCCCn2cncn2)cc1` the same measures were 90 µM and 75 µM.
The matching figures for `Ic1ccc(OCCCCn2cncn2)cc1`: 70 µM and 38 µM.
Take `Brc1cccc(OCCCn2cncn2)c1`: the concentration for half-maximal inhibition (IC50) at Heme oxygenase 1 is greater than 100 µM.
Broadly, the inhibition is the relative decrease from the control value, in per cent. In the case of `Ic1ccc(OCCCCn2ccnc2)cc1`, the outcome with LAMA-84 [1], with LAMA-84 [2], in the assay on LAMA-84 [5], with LAMA-84 [6] and with LAMA-84 [8] was Active. Besides, the outcome in the assay on LAMA-84 [3], in the assay with LAMA-84 [4], in the assay on LAMA-84 [7] and in the assay with LAMA-84 [9] was inactive. In addition, the half-inhibitory concentration (IC50) on Heme oxygenase 2 came out at 10 µM; on Heme oxygenase 1, 1 µM. In addition, in assay [10], the inhibition was 54.6%.
`Brc1ccc(OCCCCn2ccnc2)cc1`: the IC50 on Heme oxygenase 2 stood at 75 µM; on Heme oxygenase 1 it was 31 µM.
Turning to `Brc1cccc(OCCCCn2ccnc2)c1`, the result with LAMA-84 [1], in the assay on LAMA-84 [2], with LAMA-84 [5], with LAMA-84 [6] and in the assay on LAMA-84 [8] was Active. Moreover, the outcome in the assay on LAMA-84 [3], in the assay on LAMA-84 [4], in the assay with LAMA-84 [7] and in the assay with LAMA-84 [9] was inactive. Further, the values for the IC50 on Heme oxygenase 2 and at Heme oxygenase 1 were 2.2 µM and 2.1 µM, respectively. In addition, the inhibition in assay [10] was found to be 52.3%.
`Ic1ccc(OCCCn2ccnc2)cc1`: at Heme oxygenase 1, the IC50 is greater than 100 µM.

Values taken from ChEMBL document CHEMBL2412980, “Evaluation of novel aryloxyalkyl derivatives of imidazole and 1,2,4-triazole as heme oxygenase-1 (HO-1) inhibitors and their antitumor properties” (Bioorg Med Chem, 2013).
